According to ChEMBL document CHEMBL3525906, “A comprehensive assessment of repaglinide metabolic pathways: impact of choice of in vitro system and relative enzyme contribution to in vitro clearance” (Drug Metab Dispos, 2012):

What was measured:
[1] = Drug metabolism in human hepatic S9 fraction assessed as glucuronide formation by LC-MS/MS method; format: ADME, Liver
Hepatocyte [2] = assay: Unbound intrinsic clearance in human hepatocytes assessed as 2-despiperidyl-2-(5-carboxypentylamine) repaglinide formation measured per 10^6 cells at 0.5 to 150 uM by LC-MS/MS method; format: ADME, cell-based
Hepatocyte [3] = assay: Unbound intrinsic clearance in human hepatocytes assessed as glucuronide formation measured per 10^6 cells at 0.5 to 150 uM by LC-MS/MS method; format: ADME, cell-based
Hepatocyte [4] = assay: Drug metabolism in human hepatocytes assessed as 2-despiperidyl-2-(5-carboxypentylamine) repaglinide formation measured per 10^6 cells at 0.5 to 150 uM by LC-MS/MS method; format: ADME, cell-based
[5] = Drug metabolism in human hepatic S9 fraction assessed as 2-despiperidyl-2-(5-carboxypentylamine) repaglinide formation measured per mg of protein at 0.5 to 150 uM by LC-MS/MS method; format: ADME, Liver; conditions: s9, 150 µM
Liver microsome [6] = assay: Unbound intrinsic clearance in human liver microsomes assessed as 2-despiperidyl-2-(5-carboxypentylamine) repaglinide formation measured per mg of protein at 0.5 to 150 uM by LC-MS/MS method; format: ADME
Summary of the method: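 Pooled HLM, 0.3 mg/ml, in 0.1 M phosphate pH 7.4 with 10 mM MgCl2 and NADPH regenerating system. Repaglinide at 8 levels, 0.5-150 μM; 37°C, 10 min. Metabolites by LC-MS/MS against authentic standards; fu_inc 0.85. Duplicates on three occasions.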

Liver microsome [7] = assay: Drug metabolism in human liver microsomes assessed as glucuronide formation measured per mg of protein at 0.5 to 150 uM by LC-MS/MS method; format: ADME
Hepatocyte [8] = assay: Unbound intrinsic clearance in human hepatocytes assessed as 2-despiperidyl-2-amino repaglinide formation measured per 10^6 cells at 0.5 to 150 uM by LC-MS/MS method; format: ADME, cell-based
Cytochrome P450 3A4 = Cytochrome P450 3A4 (Homo sapiens, UniProt P08684); assay: Unbound intrinsic clearance in human recombinant CYP3A4 expressed in insect cells assessed as enzyme-mediated 3'-hydroxy repaglinide formation per nanomole of protein at 0.5 to 150 uM by LC-MS/MS method; format: ADME
Chain of Cytochrome P450 3A4 (P08684 whole entry): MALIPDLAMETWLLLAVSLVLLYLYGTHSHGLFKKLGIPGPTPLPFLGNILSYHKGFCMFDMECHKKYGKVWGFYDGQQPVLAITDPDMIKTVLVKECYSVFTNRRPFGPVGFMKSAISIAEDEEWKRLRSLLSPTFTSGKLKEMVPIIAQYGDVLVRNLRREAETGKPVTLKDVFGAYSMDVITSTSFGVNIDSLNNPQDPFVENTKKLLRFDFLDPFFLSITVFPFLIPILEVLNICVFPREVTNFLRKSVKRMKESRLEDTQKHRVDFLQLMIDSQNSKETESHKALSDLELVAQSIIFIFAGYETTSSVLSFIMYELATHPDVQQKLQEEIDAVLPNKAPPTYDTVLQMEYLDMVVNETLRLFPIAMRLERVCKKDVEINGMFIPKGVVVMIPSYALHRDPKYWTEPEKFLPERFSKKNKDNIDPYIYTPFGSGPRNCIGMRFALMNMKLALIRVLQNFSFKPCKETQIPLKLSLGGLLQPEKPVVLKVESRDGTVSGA

Homo sapiens = organism: Homo sapiens; assay: Ratio of AUC in variable OATP1B1 genotype human patient at 0.25 mg to AUC in ariable OATP1B1 genotype human patient at 0.25 mg co-treated with gemfibrozil on various time intervals; format: ADME, organism-based; conditions: in vivo
Cytochrome P450 2C8 [9] = target: T1, Cytochrome P450 2C8 (Homo sapiens, UniProt P10632); assay: Unbound intrinsic clearance in human recombinant CYP2C8 expressed in insect cells assessed as enzyme-mediated 3'-hydroxy repaglinide formation per nanomole of protein at 0.5 to 150 uM by LC-MS/MS method; format: ADME
T1 sequence (P10632 whole entry): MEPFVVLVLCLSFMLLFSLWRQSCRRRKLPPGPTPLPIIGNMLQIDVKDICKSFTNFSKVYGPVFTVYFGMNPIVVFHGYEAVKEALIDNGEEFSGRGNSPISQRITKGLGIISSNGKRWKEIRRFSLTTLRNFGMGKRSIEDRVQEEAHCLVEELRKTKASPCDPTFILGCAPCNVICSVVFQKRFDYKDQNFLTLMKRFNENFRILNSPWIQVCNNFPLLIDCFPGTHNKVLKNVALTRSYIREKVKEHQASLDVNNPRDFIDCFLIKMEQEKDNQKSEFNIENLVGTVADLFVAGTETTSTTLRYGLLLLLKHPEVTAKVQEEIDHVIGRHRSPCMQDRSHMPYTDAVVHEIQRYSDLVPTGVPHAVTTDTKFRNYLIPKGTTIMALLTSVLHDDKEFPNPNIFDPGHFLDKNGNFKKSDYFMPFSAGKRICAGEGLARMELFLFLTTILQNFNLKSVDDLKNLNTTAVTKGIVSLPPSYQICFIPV

Cytochrome P450 2C8 [10] = target: T1, Cytochrome P450 2C8; assay: Fraction metabolism via CYP2C8 in human liver microsomes; format: ADME
[11] = Fraction metabolism via UGT in human liver microsomes; format: ADME
Liver microsome [12] = assay: Drug metabolism in human liver microsomes assessed as 3'-hydroxy repaglinide formation measured per mg of protein at 0.5 to 150 uM by LC-MS/MS method; format: ADME

CCOc1cc(CC(=O)N[C@@H](CC(C)C)c2ccccc2N2CCCCC2)ccc1C(=O)O [REPAGLINIDE]
Km [1]: 47 µM | CL free (Hepatocyte [2]): 3.3 uL/min/10^6cells | CL free (Hepatocyte [3]): 0.13 uL/min/10^6cells | Vmax (Hepatocyte [4]): 80 pmol/min/10^6cells | Vmax [5]: 94 pmol/min/mg | CL free (Liver microsome [6]): 1.4 µL/min/mg | Vmax (Liver microsome [7]): 170 pmol/min/mg | CL free (Hepatocyte [8]): 0.75 uL/min/10^6cells | CL free (Cytochrome P450 3A4): 2 µL/min/nmol | Ratio (Homo sapiens): 1 | CL free (Cytochrome P450 2C8 [9]): 70 µL/min/nmol | Fm (Cytochrome P450 2C8 [10]): 0.63 | Fm [11]: 0.19 | Vmax (Liver microsome [12]): 130 pmol/min/mg
